Active and inactive are the calls of the source. The rule behind the calls is not given here.
Experiments:
Acetylcholinesterase = Acetylcholinesterase (Homo sapiens, UniProt P22303); assay: Inhibition of recombinant human AChE using acetylthiocholine iodide as substrate preincubated for 5 mins followed by substrate addition and measured for 5 mins by Ellman's method
Cholinesterase [1] = molecular target: T1, Cholinesterase (Homo sapiens, UniProt P06276); assay: Inhibition of recombinant human BuChE using butyrylthiocholine iodide as substrate preincubated for 5 mins followed by substrate addition and measured for 5 mins by Ellman's method
Cholinesterase [2] = molecular target: T1, Cholinesterase; assay: Potency index, ratio of donepezil IC50 to test compound IC50 for recombinant human BuChE
Homo sapiens = species: Homo sapiens; assay: Selectivity ratio of IC50 for recombinant human AChE to IC50 for recombinant human BuChE
Cholinesterase [3] = molecular target: T1, Cholinesterase; assay: Mixed-type inhibition of recombinant human BuChE using varying levels of butyrylthiocholine iodide as substrate by Lineweaver-burk plot analysis
SH-SY5Y [4] = assay: Cytotoxicity against human SH-SY5Y cells assessed as reduction in cell viability at BuChE IC50 after 24 hrs by XTT assay; assay type: cell-based
In short: (§1)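 SH-SY5Y human neuroblastoma cells were treated with seven concentrations of each compound. Viability was read by XTT colorimetric assay after a 24 h or 120 h recovery period.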

SH-SY5Y [5] = assay: Cytotoxicity against human SH-SY5Y cells assessed as reduction in cell viability at 39.6 nM after 24 hrs by XTT assay; assay type: cell-based; settings: 0.0396 µM
SH-SY5Y [6] = assay: Cytotoxicity against human SH-SY5Y cells assessed as reduction in cell viability at BuChE IC50 after 120 hrs by XTT assay; assay type: cell-based; in short: as §1
SH-SY5Y [7] = assay: Cytotoxicity against human SH-SY5Y cells assessed as reduction in cell viability at 40 uM after 24 hrs by XTT assay; assay type: cell-based
SH-SY5Y [8] = assay: Cytotoxicity against human SH-SY5Y cells assessed as reduction in cell viability at 80 uM after 24 hrs by XTT assay; assay type: cell-based
SH-SY5Y [9] = assay: Cytotoxicity against human SH-SY5Y cells assessed as reduction in cell viability at 2.5 uM after 24 hrs by XTT assay; assay type: cell-based

T1 sequence (P06276 whole entry): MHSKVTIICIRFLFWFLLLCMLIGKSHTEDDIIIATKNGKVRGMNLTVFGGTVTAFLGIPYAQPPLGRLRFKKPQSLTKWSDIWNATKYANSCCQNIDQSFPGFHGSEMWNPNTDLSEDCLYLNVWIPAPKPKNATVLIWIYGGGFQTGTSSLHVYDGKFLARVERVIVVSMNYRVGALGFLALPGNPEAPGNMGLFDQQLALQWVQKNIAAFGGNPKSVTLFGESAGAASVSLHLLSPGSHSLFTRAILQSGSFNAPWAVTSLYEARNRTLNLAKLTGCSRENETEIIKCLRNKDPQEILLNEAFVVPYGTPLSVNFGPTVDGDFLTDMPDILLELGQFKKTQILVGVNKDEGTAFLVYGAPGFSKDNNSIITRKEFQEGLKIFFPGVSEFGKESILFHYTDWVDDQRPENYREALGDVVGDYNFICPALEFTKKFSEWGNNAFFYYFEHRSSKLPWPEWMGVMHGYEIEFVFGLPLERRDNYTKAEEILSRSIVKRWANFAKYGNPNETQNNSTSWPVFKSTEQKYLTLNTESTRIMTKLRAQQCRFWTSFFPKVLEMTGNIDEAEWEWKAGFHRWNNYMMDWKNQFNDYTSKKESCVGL
Chain of Acetylcholinesterase (P22303 whole entry): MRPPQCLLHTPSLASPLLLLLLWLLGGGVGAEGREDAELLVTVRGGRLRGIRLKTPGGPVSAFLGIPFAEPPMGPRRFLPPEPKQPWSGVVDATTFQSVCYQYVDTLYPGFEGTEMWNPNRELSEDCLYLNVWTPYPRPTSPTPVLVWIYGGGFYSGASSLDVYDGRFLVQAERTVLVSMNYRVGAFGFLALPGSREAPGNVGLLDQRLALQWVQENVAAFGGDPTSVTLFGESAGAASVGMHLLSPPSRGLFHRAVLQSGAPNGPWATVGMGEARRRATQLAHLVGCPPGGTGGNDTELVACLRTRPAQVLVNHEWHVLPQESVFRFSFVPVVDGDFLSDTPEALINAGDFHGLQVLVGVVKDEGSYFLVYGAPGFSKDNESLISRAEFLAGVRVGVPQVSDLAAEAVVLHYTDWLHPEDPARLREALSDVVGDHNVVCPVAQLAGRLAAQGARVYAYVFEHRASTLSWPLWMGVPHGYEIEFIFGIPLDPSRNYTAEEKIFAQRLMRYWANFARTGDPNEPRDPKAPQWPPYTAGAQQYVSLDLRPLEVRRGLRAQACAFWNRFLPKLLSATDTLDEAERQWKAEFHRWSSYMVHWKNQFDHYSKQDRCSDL

| SMILES | IC50 (Acetylcholinesterase) [µM] | IC50 (Cholinesterase [1]) [µM] | Activity (SH-SY5Y [4]) | further results |
| --- | --- | --- | --- | --- |
| CCOc1ccc2[nH]c(SCc3cn(CC4CCN(Cc5ccccc5)CC4)nn3)nc2c1 | 6.9 | 1.91 | – | – |
| CC(=O)N[C@@H](Cn1cc(-c2ccccc2)nn1)C(=O)NCC1CCN(Cc2ccccc2)CC1 | > 10 | 0.00017 | Non-Toxic | Ratio IC50 (Cholinesterase [2]): 53000; Ratio IC50 (Homo sapiens): > 58000; inhibition (Cholinesterase [3]): Active |
| O=C(Cc1c[nH]c2ccccc12)NCc1cn(CC2CCN(Cc3ccccc3)CC2)nn1 | > 10 | 5.3 | – | – |
| N[C@@H](Cn1cc(-c2ccccc2)nn1)C(=O)NCC1CCN(Cc2ccccc2)CC1 | > 10 | 0.0099 | Non-Toxic | inhibition (Cholinesterase [3]): Active; Activity (SH-SY5Y [5]): Toxic; Activity (SH-SY5Y [6]): Non-Toxic |
| N[C@@H](CCCCn1cc(-c2ccccc2)nn1)C(=O)NCC1CCN(Cc2ccccc2)CC1 | > 10 | 0.97 | Non-Toxic | Activity (SH-SY5Y [7]): Toxic; Activity (SH-SY5Y [6]): Non-Toxic |
| c1ccc(CN2CCC(Cn3cc(CSc4nc5ccccc5[nH]4)nn3)CC2)cc1 | 7.33 | 0.065 | – | – |
| O=C1c2ccccc2C(=O)N1Cc1cn(CC2CCN(Cc3ccccc3)CC2)nn1 | 4.9 | > 10 | – | – |
| c1ccc(CN2CCC(Cn3cc(CNc4ncnc5ccccc45)nn3)CC2)cc1 | 4.22 | 2.95 | – | – |
| COc1cc2c(cc1OC)C(=O)C(Cc1cn(CC3CCN(Cc4ccccc4)CC3)nn1)C2 (stereo not drawn) | 4.92 | > 10 | – | – |
| COc1cc2ncnc(NCc3cn(CC4CCN(Cc5ccccc5)CC4)nn3)c2cc1OC | 3.94 | > 10 | – | – |
| CC(=O)N[C@@H](CCCCn1cc(-c2ccccc2)nn1)C(=O)NCC1CCN(Cc2ccccc2)CC1 | > 10 | 1.02 | Non-Toxic | Ratio IC50 (Cholinesterase [2]): 9; Activity (SH-SY5Y [8]): Toxic; Activity (SH-SY5Y [6]): Non-Toxic; Activity (SH-SY5Y [9]): Toxic |
